This is a sample that favours compounds with a hit; in the whole collection about 1.9% have one here.
DNA FID counter-1: displaces DNA intercalator in HCV helicase counter-screen; DNA fluorescent intercalator displacement, fluorescence; inhibition, % at 7.9 µM; 290,000 compounds, 0.17% hits;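 further: 0% = vehicle and 100% = reference compound; higher means more ethidium bromide displaced from hairpin DNA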
HCV NS3 hel inh: blocks Hepatitis C virus NS3 helicase unwinding. NS3 helicase DNA unwinding, Cy5 molecular beacon fluorescence. inhibition, % at 10.9 µM. 290,000 compounds, 0.56% hits. AID 1800;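 active means inhibition above the mean of all tested compounds plus 3 SD, set per campaign, cut at about 35% in these data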;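 further: 0% = DMSO wells and 100% = thioflavine S control wells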
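System: HCV NS3 helicase fragment; control set: DMSO and thioflavine S; technique: Cy5 fluorescence at 0 and 60 min, beacon hairpin quenching; reagent: beacon DNA duplex substrate plus ATP; replicates: singlicate; schedule: 1 h reaction at 25 °C, ATP-initiated; medium: MOPS buffer pH 6.5 with MgCl2, DTT, Tween20, BSA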
pCIP destab: compounds decreasing mouse p/CIP protein stability; Q05BA5; F442A p/CIP-EGFP cells, EGFP fluorescence, 16 h; decrease of EGFP signal, % at 10 µM; 290,000 compounds, 0.01% hits;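 active means EGFP signal decrease of at least 30% at 10 µM or well 3 SD below plate mean, unless failing retest; inactive means the rest, including hits failing retest or dose response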
HCV core dimer: blocks dimerization of HCV core protein. inhibition, % at 5 µM. TR-FRET GST/Flag-core106 dimerization, 1536-well. 300,000 compounds, 0.33% hits;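 active means inhibition above the mean of all tested compounds plus 3 SD, set per screening campaign, cut at about 45% in these data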
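Assay system – GST-tagged and Flag-tagged HCV core protein residues 1-106 · Quantity – core106 proteins, GST 13.5 nM and Flag 17 nM · Benchmarks – unlabelled core106 and no-GST-core106 wells · Read-out basis – percent inhibition of core106 dimerization signal · Detection – time-resolved FRET, ex 340 nm, em 617 and 671 nm · Schedule – 4 h at 22.5 °C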
GPR7 antag: blocks human GPR7 receptor signaling | P48145 | GPR7-expressing cells, fluorescence antagonist assay | inhibition, % at 4.4 µM | 290,000 compounds, 1.1% hits | AID 1861; in the data active means inhibition above about 16%, passing the limit was not always enough;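 further: cells stimulated with the agonist NPW; 0% = agonist with vehicle and 100% = vehicle without agonist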
Target sequence (P48145 whole entry, looked up): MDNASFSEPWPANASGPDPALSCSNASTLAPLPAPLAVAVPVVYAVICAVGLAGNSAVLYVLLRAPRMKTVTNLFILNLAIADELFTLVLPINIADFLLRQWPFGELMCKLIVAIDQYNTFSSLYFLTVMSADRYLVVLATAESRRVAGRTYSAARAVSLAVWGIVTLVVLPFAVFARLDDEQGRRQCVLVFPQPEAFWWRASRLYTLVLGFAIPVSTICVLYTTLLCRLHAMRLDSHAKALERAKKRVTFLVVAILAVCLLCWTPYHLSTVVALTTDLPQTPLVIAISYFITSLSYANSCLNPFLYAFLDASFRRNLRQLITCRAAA
NS3 hel confirm: confirmation of Hepatitis C virus NS3 helicase inhibitors. shares compounds with HCV NS3 hel inh. NS3 helicase DNA unwinding, Cy5 molecular beacon fluorescence. inhibition, % at 10.9 µM. 1,600 compounds, 31% hits. AID 1943;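 active means inhibition above the mean of all tested compounds plus 3 SD, cutoff set per campaign, cut at about 36% in these data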
DNA FID counter-2: intercalator displacement, NS3 helicase counter-screen; shares compounds with HCV NS3 hel inh; DNA fluorescent intercalator displacement, fluorescence; inhibition, % at 7.9 µM; 1,600 compounds, 4% hits; AID 1945;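 further: 0% = vehicle and 100% = reference compound; higher means more displacement of ethidium bromide from the DNA hairpin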
FID counter DR: DNA intercalator displacement in dose response; shares compounds with HCV NS3 hel inh; fluorescent intercalator displacement from DNA, fluorescence; IC50, µM; 120 tested, under 10 active; AID 2172; call rule not given here
* hit, by the source's call; . = no result shown. Unless noted, no stated cut-off is given here; in the data, active means inhibition above about 37%; inactive means the rest.

SMILES	DNA FID counter-1	HCV NS3 hel inh	pCIP destab	HCV core dimer	GPR7 antag	NS3 hel confirm	DNA FID counter-2	others
CCN(c1ccccc1)S(=O)(=O)c1cccc(C(=O)Nc2ccc(C)cn2)c1	-23.7	-9.8	-7.7	1.8	-22.7	.	.
Cc1cc(C)n(-c2ccc(C(=O)OCC(=O)c3ccc(Br)s3)cc2)n1	-40.8	50.4*	-4.6	27.1	-0.7	-4.3	-5.2
Cc1cc(C)c2nc(-c3ccccn3)cc(C(=O)Nc3ccc(S(=O)(=O)Nc4onc(C)c4C)cc3)c2c1	-16.5	-15.1	-11.5	59.7*	-1.4	.	.
CCCCS(=O)(=O)N1CCCC(C(=O)Nc2ccc3c(c2)CCC3)C1 (configuration not stated)	-25.7	0.9	-2.1	3.3	-0.4	.	.
COc1c(Cl)cc(C(=O)NCc2ccco2)cc1Cl	-5.2	21.0	-0.4	1.3	10.2	.	.
N=c1c(C(=O)NC2CCCCC2)cc2c(=O)n3ccccc3nc2n1Cc1ccccc1	8.0	-2.0	-13.4	0.5	19.0	.	.
O=[N+]([O-])c1cccc(-c2nc3ccc([N+](=O)[O-])cc3[nH]2)c1	4.7	-2.7	-5.2	-1.4	-3.4	.	.
COc1ccc(CCNC(=O)COc2ccc(C)nc2[N+](=O)[O-])cc1OC	-9.0	-2.4	-8.8	2.3	18.0	.	.
CCOC(CCNC(=O)c1cn(C)c(=O)c2c1c1ccccc1n2C)OCC	-29.2	3.4	-8.5	8.4	-13.2	.	.
O=C1/C(=C\c2ccco2)CCC/C1=C\c1ccco1	-20.7	48.2*	11.7	31.5	-5.6	27.1	28.1
COc1ccc(C(=O)CC(=O)C(=O)Nc2ccc(Cl)cc2)cc1	-12.6	42.5*	-5.2	0.5	15.5	-1.7	15.0
O=C(NC(=S)NNS(=O)(=O)c1ccc(Cl)cc1)c1cccnc1	-1.3	-29.8	-9.5	1.6	-7.5	.	.
CNc1ccc(Br)cc(C(=O)/C=C/c2ccc3c(c2)OCO3)c1=O	-3.8	54.0*	-4.6	55.5*	13.1	44.7*	4.2
CCOc1ccc(CNC(=O)CCS(=O)(=O)Cc2cccc(Cl)c2)cc1OC	-14.7	-2.7	-6.6	-1.9	2.6	.	.
O=C(O)c1cc(N2N=C(C(F)(F)F)/C(=C/C=C/c3ccco3)C2=O)ccc1Cl	12.6	60.8*	-21.3	.	-2.3	80.0*	70.8*
COc1ccc2c(CC(=O)Nc3ccc(OC)nc3)coc2c1	-1.0	4.0	-27.6	-2.3	-1.9	.	.
COc1ccccc1N1CCN(/N=C/c2ccc(O)c(O)c2)CC1	-19.1	37.1*	-10.5	-4.1	0.6	-1.4	-7.4
COc1ccc(N2CCN(C(c3cccc(OC)c3OC)c3nnnn3C3CCCC3)CC2)cc1 (configuration not stated)	-24.6	-7.2	-17.1	8.8	20.6*	.	.
COc1ccccc1OCCn1c(=O)sc2ccccc21	-16.5	-7.3	-3.4	3.9	2.8	.	.
CN(C)S(=O)(=O)c1cccc(-c2csc(N/N=C/c3ccco3)n2)c1	-9.1	35.7	12.6	34.2	-3.2	.	.
CN1CCN(c2ccc(NC(=O)CSc3nnnn3-c3ccccc3Cl)cc2)CC1	37.5*	-67.3	-8.2	-6.5	7.6	.	.
CC(C)OC(=O)Cn1nc(C(c2ccccc2)c2ccccc2)oc1=O	-35.4	4.7	-2.6	-12.7	-13.8	.	.
Clc1ccc(-n2ncc3c(NCc4ccco4)ncnc32)cc1	-3.1	2.4	7.7	-4.4	13.8	.	.
COc1ccc(CNCCC(c2ccc(OC(C)C)cc2)C(C)C)cc1OC (configuration not stated)	24.8	-82.8	7.2	-5.5	19.4	.	.
CCS(=O)(=O)N1CCN(S(=O)(=O)c2ccc3c(c2)OCCO3)CC1	0.0	23.4	-20.1	-8.8	20.9	.	.
SMILES	DNA FID counter-1	HCV NS3 hel inh	pCIP destab	HCV core dimer	GPR7 antag	NS3 hel confirm	DNA FID counter-2	others
O=C(COC(=O)c1cc([N+](=O)[O-])ccc1N1CCOCC1)Nc1ccc(Cl)cc1	8.4	-5.4	-21.6	-2.8	-0.2	.	.
O=C(Nc1ccccc1)Nc1ccncc1	-2.0	-3.0	-6.4	4.8	-6.3	.	.
COc1ccc(N(C(=O)Cn2nnc(-c3ccc(C)o3)n2)C(C(=O)NC2CCCC2)c2ccncc2)cc1 (configuration not stated)	-36.3	12.0	-11.5	11.4	-7.5	.	.
CN1CCN(C(c2ccccn2)c2cc(Cl)c3cccnc3c2O)CC1 (configuration not stated)	-5.9	12.6	3.8	-8.1	-16.4	.	.
Cc1c(CC(=O)O)c(=O)oc2cc(OCc3ccc(F)cc3Cl)ccc12	-27.5	47.7*	-14.3	-1.2	10.6	50.6*	-12.4
CSc1nc(NCc2ccco2)c2sc3nc(C(C)C)c4c(c3c2n1)CC(C)(C)OC4	-1.9	4.4	4.9	2.5	-7.0	.	.
Cc1ccc(OCCNC(=O)c2cc(C(=O)NCCOc3ccc(C)cc3)cc([N+](=O)[O-])c2)cc1	3.6	11.3	4.4	10.5	-7.2	.	.
Cc1ccc(N2CC(C(=O)Nc3ccc(N4CCOCC4)cc3)CC2=O)cc1C (configuration not stated)	-38.3	38.6*	9.4	-4.0	20.5	-6.3	-30.4
O=C(NCCc1cccs1)C12CN(Cc3ccccc3)CC1C(c1cccc([N+](=O)[O-])c1)=NO2 (configuration not stated)	-15.6	56.0*	3.6	18.2	1.5	2.0	-21.2
COc1ccc(OCC(O)Cn2c(N)nc3c2c(=O)[nH]c(=O)n3C)cc1 (configuration not stated)	-2.1	0.9	-13.6	1.5	-8.2	.	.
O=C(C1CCC(Cn2c(=S)[nH]c3ccccc3c2=O)CC1)N1CCN(c2ccccc2)CC1 (configuration not stated)	-6.8	-13.7	.	52.7*	-2.1	.	.
CCCc1nc2sc3ccccc3c(=O)c2c(=O)n1Cc1ccco1	-13.1	46.4*	6.1	.	-8.9	4.1	-8.7
O=C(O)COc1ccc2c(c1)O/C(=C\c1ccco1)C2=O	-11.1	11.2	-9.3	-6.3	-16.4	.	.
Cc1cc(C)c(NC(=O)c2ccc(CNS(=O)(=O)c3cc(C(F)(F)F)ccc3Cl)cc2)c(C)c1	-23.4	36.3*	-10.6	15.3	-11.7	-4.4	-13.6
CCCCCCCCCCCCN1C/C(=C\C(=O)OCC)c2ccccc2S1(=O)=O	-27.9	79.5*	-3.8	-3.5	9.8	9.9	-21.9
c1ccc(-c2ccccc2OCCOCCN2CCc3ccccc3C2)cc1	22.2	-57.0	13.3	-4.9	15.8*	.	.
Cn1c(CCN2CCN(c3ccccn3)CC2)nc2cc(NC(=O)COc3ccc([N+](=O)[O-])cc3)ccc21	-4.8	37.8*	5.6	7.1	7.4	9.0	10.2
CC(/C=N/Nc1ccc2nncn2n1)=C\c1ccccc1	-18.8	-4.6	-6.5	-2.4	-2.6	.	.
N=C1/C(=C/c2ccc(OCc3ccccc3F)cc2)C(=O)N=C2SC(CC(=O)N3CCOCC3)=NN12	-33.5	45.5*	-6.3	4.1	10.1	41.7*	-6.3

Bioassay records deposited in PubChem by several laboratories.
